Screening results (PubChem)
NTR1 ag: activates human neurotensin receptor 1; actives 0.17% (n = 330,000); activation, % at 20 µM; NTR1-U2OS beta-arrestin-GFP spot imaging, agonist mode;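 active = activation at or above 40% of the spot to cytoplasm intensity ratio, with at least 20 cells analyzed; inconclusive = wells under 20 cells, flagged as cytotoxic or low count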;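 note: 0% = DMSO without peptide and 100% = 100 nM NTR1 peptide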
Target sequence (P30989 whole entry, looked up): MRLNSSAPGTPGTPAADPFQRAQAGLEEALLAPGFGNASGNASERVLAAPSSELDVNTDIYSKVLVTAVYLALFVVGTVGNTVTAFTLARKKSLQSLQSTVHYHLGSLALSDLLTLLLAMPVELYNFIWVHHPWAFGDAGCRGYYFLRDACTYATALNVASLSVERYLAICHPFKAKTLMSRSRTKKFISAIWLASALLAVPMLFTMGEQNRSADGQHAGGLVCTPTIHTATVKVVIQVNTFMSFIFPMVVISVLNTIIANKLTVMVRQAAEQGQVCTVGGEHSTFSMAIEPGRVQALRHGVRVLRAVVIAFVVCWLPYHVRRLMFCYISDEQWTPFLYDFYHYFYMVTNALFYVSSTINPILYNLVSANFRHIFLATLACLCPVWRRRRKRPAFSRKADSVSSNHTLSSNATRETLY
CAL PDZ FP-1: blocks peptide binding to human CAL PDZ domain. inhibition, % at 20 µM. actives 0.02% (n = 330,000). Q9HD26. AID 504414. purified CAL PDZ, TMR-peptide fluorescence polarization, 1 h;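 active = highest replicate inhibition of at least 40%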;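 note: plate controls were DMSO neutral control wells for no effect and unlabeled competitor peptide control wells for full effect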
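Test system: tagged CAL PDZ domain / Buffer or medium: sodium phosphate/NaCl buffer pH 7.4 with TCEP, IgG, Thesit / Reagent: TMR-labelled reporter peptide T*-PRC34 bound in PDZ groove / Compound dosing: single point, 20 µM / Schedule: 1 h incubation at room temperature before polarization reading / Technique: fluorescence polarization (mP) / Benchmarks: unlabelled peptide, DMSO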
PKA-R2B act: activates the human PKA-R2B holoenzyme complex; activation, % at 11.4 µM; AID 504700; PKA-R2B holoenzyme dissociation, Cy5-IP20 fluorescence polarization; R2B truncated from residue 108, S112A mutant; 0% DMSO only, 100% 113 µM cGMP; actives 0.079% (n = 340,000);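 active = activation above a cutoff set at the mean over all compounds plus 3 SD, cut at about 18% in these data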;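 note: higher means more holoenzyme dissociation and a rise in polarization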
CAL PDZ FP-2: blocks peptide binding to the human CAL PDZ domain; Q9HD26; purified CAL PDZ, TMR-peptide fluorescence polarization, 1 h; inhibition, % at 24.9 µM; actives 0.92% (n = 300,000); AID 602252;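 active = mean inhibition of at least 30% with at least half of replicates also reaching 30%; inconclusive = no clear call, values can overlap the other calls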;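 note: 0% = DMSO neutral control and 100% = excess unlabeled competitor peptide PRC23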
dFosB act-1: activators of mouse delta FosB homodimer. purified delta FosB, TAMRA-CDK5 oligo fluorescence polarization; percent of positive-control signal above neutral wells. activation, % at 25 µM. actives 0.99% (n = 340,000). AID 493131;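 active = mean activation above about 17%, with every replicate also reaching it, limit read from the data, passing the limit was not always enough; inconclusive = only one of the two conditions met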
Target sequence (P13346 whole entry, looked up): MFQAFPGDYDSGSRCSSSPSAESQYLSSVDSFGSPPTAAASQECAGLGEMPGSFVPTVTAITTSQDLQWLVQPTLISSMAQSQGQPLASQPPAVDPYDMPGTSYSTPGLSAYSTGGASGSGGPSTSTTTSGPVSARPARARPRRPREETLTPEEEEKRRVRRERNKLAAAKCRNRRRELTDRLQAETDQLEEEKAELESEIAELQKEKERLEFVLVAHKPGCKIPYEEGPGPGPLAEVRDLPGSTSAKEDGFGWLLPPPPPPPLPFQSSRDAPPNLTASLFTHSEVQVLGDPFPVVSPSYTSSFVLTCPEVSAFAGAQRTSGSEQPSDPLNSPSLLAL
PKA-R1A activ: activates the PKA-R1A holoenzyme complex. PKA-R1A dissociation, Cy5-IP20 fluorescence polarization; scaled: DMSO 0%, 113 µM cGMP 100%. actives 0.083% (n = 340,000). AID 504707. activation, % at 11.4 µM. P00514+P68181;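 active = percent activation above the mean of all tested compounds plus 3 SD, cut at about 19% in these data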;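 note: higher means more PKAc released from R1A so a rise in polarization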
dFosB act-2: delta FosB (mouse) homodimer activation; shares compounds with dFosB act-1; activation, % at 24.9 µM; purified delta FosB, TAMRA-CDK5 oligo fluorescence polarization; normalised: neutral wells 0, positive control 100; 2,400 tested, under 10 active; AID 588690;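 active = highest replicate activation at or above 34% and every replicate reaching that threshold; inconclusive = meets only one of the two criteria; inactive = meets neither criterion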;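 note: higher polarization means more probe DNA bound by delta FosB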
* marks the source's active call; other numbers are inactive results; ? = inconclusive; . = no result given. A selection: hits, their analogues and other compounds. The true share with any hit is near 2%.

SMILES | NTR1 ag | CAL PDZ FP-1 | PKA-R2B act | CAL PDZ FP-2 | dFosB act-1 | PKA-R1A activ | dFosB act-2
CCOc1ccc(OCC)c(NC(=O)c2nnn(CC(=O)Nc3cc(C)cc(C)c3)c2N)c1 | 20.1 | -2.1 | -5.1 | . | 60.9* | -3.6 | 8.1
Cc1c(NC(=O)CSc2nnc(C(C)N(C)C)n2-c2ccccc2)c(=O)n(-c2ccccc2)n1C (centres undefined) | . | -0.7 | 9.7 | -6.1 | -6.4 | 1.8 | .
CCCCn1cnc2c(c(-c3ccccc3)c(-c3ccccc3)n2Cc2ccco2)c1=N | 39.2 | . | . | . | . | . | .
CCCC(=O)N(Cc1cc2cc(OC)ccc2[nH]c1=O)c1ccc(OC)cc1 | . | . | -14.3 | . | . | 4.8 | .
O=C(COC(=O)CSc1ccccc1)NC1CCS(=O)(=O)C1 (centres undefined) | . | . | -1.0 | . | . | -1.6 | .
CCn1c(SCC(=O)NCc2cccs2)nnc1-c1cccs1 | 1.1 | -2.0 | -3.8 | 0.4 | -3.5 | -7.8 | .
Cc1cc(Cl)ccc1OCC(=O)NNC(=O)CCOc1ccccc1 | -0.6 | -0.6 | -1.6 | -0.6 | -4.0 | 4.0 | .
Cc1ccc(-c2cc(C(F)F)nc3sc4c(=O)[nH]cnc4c23)cc1 | 12.3 | -0.5 | -7.5 | 1.4 | 32.9* | -4.2 | 0.2
CSc1ccc(/C=C(/NC(=O)c2ccco2)C(=O)N2CCCCCC2)cc1 | -0.8 | -0.1 | 7.1 | -7.4 | -16.6 | -2.5 | .
O=C(NCc1ccco1)c1ccc2c(=O)n(-c3ccccc3)c(=S)[nH]c2c1 | -0.1 | -0.9 | -11.6 | 4.9 | 35.3* | -4.7 | 5.9
Cc1cccc(NC(=O)N2CCC(NC(=O)c3ccco3)CC2)c1 | -0.6 | . | 2.1 | 0.9 | -5.2 | -3.9 | .
O=C(NC(=S)Nc1cccc2[nH]ncc12)c1ccccc1 | 2.9 | 0.4 | -3.6 | -4.3 | -6.5 | -5.4 | .
O=C(N/N=C\C=C\c1ccc(Br)cc1)c1ccc2c(c1)OCO2 | 0.2 | -1.8 | 0.6 | -3.2 | 24.3* | 8.2 | 3.5
CCN(CC)CCN1C(=O)C(=O)/C(=C(/O)c2ccc(S(=O)(=O)N3CCOCC3)cc2)C1c1ccccc1 (centres undefined) | 0.0 | -0.4 | -14.6 | -0.2 | 2.5 | 2.0 | .
C[C@H](NC(=O)c1ncn2c1C(=O)NC[C@@H]2C)C(=O)OC(C)(C)C | . | . | 5.7 | . | . | -8.4 | .
O=C(Nc1nc2ccc(SC(F)F)cc2s1)c1ccc(NS(=O)(=O)c2ccc(F)c(F)c2)cc1 | 4.3 | -1.1 | -12.4 | -4.7 | 38.2* | -6.9 | 5.0
COc1ccc(C)cc1NC(=O)CCNC(=O)Cn1ccc2ccccc2c1=O | -0.9 | -0.1 | 2.1 | -3.1 | 21.9* | 11.6 | 3.0
Cc1c(C(=O)N2CCOCC2)c(S(=O)(=O)Nc2cccc(F)c2)c(C)n1C | 1.1 | -0.1 | -3.2 | -3.3 | -1.9 | 1.8 | .
COc1ccc(CC(=O)Nc2ccc(C(C)=O)cc2)cc1 | -0.5 | -2.1 | 3.7 | -1.8 | -7.7 | 5.5 | .
CN(C)CCCN(C(=O)c1ccc(Cl)s1)c1nc2cc3c(cc2s1)OCO3 | 0.8 | -3.2 | -5.4 | -2.6 | 18.0* | -0.5 | 3.5
CC1CCCCC1NC(=O)CCn1c(=S)[nH]c2ccccc2c1=O (centres undefined) | . | . | -1.3 | . | . | -2.9 | .
CCCNC(=O)COc1coc(CN2CCN(c3ccccc3F)CC2)cc1=O | -0.9 | -1.9 | -6.7 | -2.9 | -0.2 | -20.8 | .
NC(=O)c1ccc(NC(=O)COC(=O)/C=C/c2ccc3c(c2)OCO3)cc1 | 0.4 | -2.6 | -11.6 | -2.3 | 23.7* | 4.3 | 1.7
COC(=O)CCC1(C(N)=O)CCC(=O)c2ccccc21 (centres undefined) | . | -0.1 | 5.5 | -0.9 | -5.4 | 4.7 | .
COc1ccc(NC(=O)Cn2nnc(C(=O)NCc3cccs3)c2N)cc1Cl | 1.3 | -2.3 | -5.8 | -2.3 | 35.3* | -0.8 | 5.3
SMILES | NTR1 ag | CAL PDZ FP-1 | PKA-R2B act | CAL PDZ FP-2 | dFosB act-1 | PKA-R1A activ | dFosB act-2
COc1ccc(S(=O)(=O)N2CCCCCC2)cc1C(=O)N1CCN(c2ccccc2C)CC1 | 4.8 | -0.4 | -8.2 | 1.0 | -19.9 | -4.9 | .
CCN1CCN(c2nc3c(C)cccn3c(=O)c2/C=C(\C#N)S(=O)(=O)c2ccc(Cl)cc2)CC1 | 2.5 | -2.1 | 5.7 | 1.5 | 48.3* | -4.0 | -2.2
O=C(Nc1ccccc1)Nc1snnc1C(=O)Nc1cccc(O)c1 | 2.1 | -2.0 | 4.3 | 3.6 | 57.3* | -2.6 | 1.2
Cn1c2ccccc2c2cnn(CC(=O)Nc3ccc(F)cc3F)c(=O)c21 | 1.7 | -2.0 | -6.6 | -19.6 | 20.6* | -4.2 | 3.4
COCCCNc1nc(N)c([N+](=O)[O-])c(Nc2cc(OC)ccc2OC)n1 | 2.0 | -4.7 | . | . | -0.7 | . | .
Cc1ccccc1OCc1nnc(SCC(=O)Nc2ccc3nc(SCC(=O)Nc4ccccc4)sc3c2)n1C | 8.2 | -1.9 | -6.5 | -2.5 | 19.9* | -0.5 | 1.7
COc1ccccc1C(=O)COC(=O)c1ccc(Cl)nc1 | -1.3 | 1.7 | -7.0 | -1.9 | 0.9 | -9.3 | .
Cc1cccc(NC(=O)Cn2nnc(C(=O)Nc3ccc(F)c(Cl)c3)c2N)c1 | -0.4 | -0.8 | -13.3 | -3.9 | 89.7* | -7.3 | 0.9
CN1CCN(C2Cc3ccccc3Sc3ccc(Cl)cc32)CC1 (centres undefined) | 0.9 | -2.4 | 7.7 | -3.3 | 2.8 | -4.1 | .
Nc1nonc1-n1nnc(C(=O)N/N=C/c2ccc(F)cc2)c1-c1cccs1 | 3.0 | -1.1 | -11.6 | -2.6 | 54.5* | -10.7 | -2.7
N#Cc1cc2c(cc1NC(=O)CCn1cnnn1)OCO2 | 1.4 | -2.1 | -19.3 | -4.3 | -5.5 | -18.2 | .
Cc1ccc(S(=O)(=O)c2nc(Nc3ccccc3C#N)sc2Cl)cc1 | 5.0 | -1.3 | 0.0 | 0.4 | -5.4 | -1.0 | .
Cc1nnc(N2CCCC(C(=O)NCc3cccc(F)c3)C2)c2nn(-c3ccccc3)c(C)c12 (centres undefined) | 6.6 | -3.0 | 10.2 | 21.3 | -19.6 | 0.8 | .
O=C(Nc1ccc(Br)cc1)c1cccc(N2C(=O)C3C4CCC(C4)C3C2=O)c1 (centres undefined) | 1.7 | -1.9 | -3.3 | -3.9 | 20.2* | 2.3 | 5.6
N#Cc1ccc(C23CC4(C2)[C@H](CN(Cc2ccc(-c5ccccc5)cc2)[C@@H]4c2ccccc2)C3c2ccc(Cl)nc2)cc1 (some centres undefined) | -0.4 | -0.3 | -6.9 | -3.1 | 16.8* | -0.9 | 4.1
COc1ccc(NS(=O)(=O)c2cccc(C(=O)N/N=C/c3ccc4c(c3)OCCO4)c2)cc1 | -0.9 | -2.8 | -6.5 | 2.6 | 25.1* | 1.3 | -5.3
S=c1nc(-c2ccc(Br)cc2)[nH]c2ccccc12 | 3.7 | -2.4 | -15.2 | -3.0 | 45.4* | -9.1 | -1.3
CC(=O)N[C@@H]1[C@@H](O)[C@@H]2OC(c3ccccc3)OC[C@H]2O[C@@H]1N=[N+]=[N-] (some centres undefined) | -0.1 | -1.8 | 1.9 | -3.0 | 3.5 | 3.0 | .
